Tests used:
HepG2 [1] = test: Hepatoprotective activity against APAP-induced toxicity in human HepG2 cells assessed as cell survival rate at 10 uM after 48 hrs by MTT assay relative to control; assay type: functional; conditions: HepG2, 48 h, read-out: Survival
In short: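 HepG2 cells were co-treated with compound (10 μM final) and acetaminophen (10 mM final per methods; results text cites 8 mM) for 48 h. Bicyclol served as positive control and DMSO as negative control. MTT (0.5 mg/mL) was added for 4 h at 37 °C, formazan dissolved in DMSO, and A570 read. Survival = mean OD treated / mean OD solvent control.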

A549 = test: Cytotoxicity against human A549 cells measured after 72 hrs by MTT assay; conditions: A549, 72 h
MCF7 = test: Cytotoxicity against human MCF7 cells measured after 72 hrs by MTT assay; conditions: MCF7, 72 h
HepG2 [2] = test: Cytotoxicity against human HepG2 cells measured after 72 hrs by MTT assay; conditions: HepG2, 72 h
HCT-116 = test: Cytotoxicity against human HCT116 cells measured after 72 hrs by MTT assay; conditions: HCT-116, 72 h
BGC-823 = test: Cytotoxicity against human BGC823 cells measured after 72 hrs by MTT assay; conditions: BGC-823, 72 h

CC(C)[C@H]1CC[C@@H](CO)c2c(O)cc(C(=O)O)cc21
viability at 10 µM (HepG2 [1]): 33.2 to 41.6%

CC(C)[C@H]1CC[C@H](C(=O)O)[C@H]2CCC(C(=O)O)=C[C@@H]21
viability at 10 µM (HepG2 [1]): 33.2 to 41.6%

CC(C)[C@H]1CC[C@H](CO)c2c(O)cc(C(=O)O)cc21
viability at 10 µM (HepG2 [1]): 33.2 to 41.6%

C=C1CC[C@H](C(C)C)[C@@H](/C=C(\CC(=O)O)C(=O)O)[C@@H]1O
viability at 10 µM (HepG2 [1]): 33.2 to 41.6%

COC(=O)c1cc(OC)c2c(c1-c1c(CO)cc(OC)c3c1OCO3)OCO2 [BICYCLOL]
viability at 10 µM (HepG2 [1]): 31.9%

C=C(CC[C@@H](C)[C@H]1CC[C@H]2C3=CC(=O)[C@H]4[C@H](O)[C@@H](O)CC[C@]4(C)[C@H]3CC[C@]12C)C(C)COC (stereo partly drawn)
viability at 10 µM (HepG2 [1]): 33.2 to 41.6%
IC50 (A549): > 10000 nM
IC50 (MCF7): 2600 nM
IC50 (HepG2 [2]): > 10000 nM
IC50 (HCT-116): > 10000 nM
IC50 (BGC-823): > 10000 nM

C=C(C)[C@@]12O[C@@H]1[C@@]1(C)C(=CC2=O)CC[C@@H](O)[C@@H]1C
viability at 10 µM (HepG2 [1]): 33.2 to 41.6%

CC(=O)O[C@H]1C(=O)[C@@]2(C)[C@H]([C@H](OC(=O)c3ccccc3)[C@]3(O)C[C@H](OC(=O)[C@H](O)[C@@H](NC(=O)c4ccccc4)c4ccccc4)C(C)=C1C3(C)C)[C@]1(OC(C)=O)CO[C@@H]1C[C@@H]2O [PACLITAXEL]
IC50 (A549): 13.7 nM
IC50 (MCF7): 0.2 nM
IC50 (HepG2 [2]): 1.9 nM
IC50 (HCT-116): 1.8 nM
IC50 (BGC-823): 0.4 nM

CC(=O)OC/C(=C\[C@@H]1[C@@H](C(C)C)CC[C@@]2(O)COC(=O)[C@@H]12)C(=O)O
viability at 10 µM (HepG2 [1]): 33.2 to 41.6%
